According to ChEMBL document CHEMBL4316619 (Bioorg Med Chem Lett, 2019):
Active and inactive are the calls of the source. The rule behind the calls is not given here.

How the values were obtained:
MDCK = experiment: Cytotoxicity against MDCK cells assessed as reduction in cell viability measured after 48 hrs by CellTiter Glo assay; assay type: cell-based, Canis lupus familiaris; details: dog
Procedure, shortened: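 MDCK cells were incubated with compound under the conditions of the 48 h replication assay. Cytotoxicity was read with the CellTiter-Glo ATP viability assay. Follow-up viability testing used 5, 10, 50 and 100 μM.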

Influenza A virus [1] = experiment: Antiviral activity against Influenza A virus A/PR/8/34 (H1N1) infected in MDCK cells assessed as fold reduction in virus titer at 10 uM measured after 48 hrs by hemagglutination assay relative to control; assay type: functional, A/Puerto Rico/8/1934(H1N1)
Procedure, shortened: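 MDCK cells were infected with A/PR/8/34 (H1N1) at MOI 0.1 and incubated with compound for 48 h. Supernatant virus was then quantified by hemagglutination assay and standard TCID50 analysis. The single-concentration screen used 10 μM and reports fold reduction in titer. Dose-response runs used triplicate cultures, with percent titer decrease back-calculated from TCID50.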

[2] = target: Non-structural protein 1 (Influenza A virus (strain A/Puerto Rico/8/1934 H1N1)) (UniProt P03496); experiment: Inhibition of NS1 in Influenza A virus A/PR/8/34 (H1N1) infected in MDCK cells assessed as restoration of protein-induced reduction in IFN-beta mRNA expression at 20 uM measured after 6 hrs by RT-PCR analysis; assay type: cell-based; details: Influenza A virus (A/Puerto Rico/8/1934(H1N1))
Procedure, shortened: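 MDCK cells infected with A/PR/8/34 at MOI 2 and incubated 6 h with compound at 20 μM. Cells harvested; IFN-β and β-actin mRNA detected by RT-PCR. Poly(I:C) lane serves as positive control for IFN-β induction.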

Influenza A virus H3N2 = experiment: Antiviral activity against Influenza A virus (A/Brisbane/10/2007(H3N2)) infected in MDCK cells assessed as reduction in virus-induced cytopathic effect measured on day 5 by Celltiter-Glo luminescence assay; assay type: functional, organism-based; details: 120 h
Procedure, shortened: (§1)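 MDCK cells were infected with seasonal influenza A strains through NIAID resources and scored for protection from virus-induced cell death. Compounds were tested at four concentrations (0.8, 4, 20, 100 μM). EC50/EC90 (reduction of viral cell death) and CC50 (reduction of cell viability) were derived in μM, and SI50 = CC50/EC50.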

Influenza A virus [3] = experiment: Antiviral activity against Influenza A virus (A/California/7/2009(H1N1)) infected in MDCK cells assessed as reduction in virus-induced cytopathic effect measured on day 5 by Celltiter-Glo luminescence assay; assay type: functional, organism-based; details: 120 h; procedure, shortened: as §1
Saccharomyces cerevisiae = experiment: Effect on growth of Yeast 9526-6-2 harboring pYES at 50 uM measured up to 60 hrs; assay type: organism-based; details: in vivo
Procedure, shortened: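 Control yeast carrying empty pYES and NS1-expressing NS1-pYES strain grown with DMSO or compound at 50 μM. Growth measured as OD600 at 22, 42 and 60 h.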

[4] = Stability of the compound in mouse liver microsomes assessed as parent compound remaining measured after 15 mins; assay type: ADME, Microsome; details: read-out: Stability
Procedure, shortened: (§2)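 Mouse liver microsomes; percent parent compound remaining measured at 0, 15 and 30 min.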

[5] = Stability of the compound in mouse liver microsomes assessed as parent compound remaining measured after 30 mins; assay type: ADME, Microsome; details: read-out: Stability; procedure, shortened: as §2
[6] = Stability of the compound in mouse liver microsomes assessed as parent compound remaining measured immediately; assay type: ADME, Microsome; details: read-out: Stability; procedure, shortened: as §2
Influenza A virus [7] = experiment: Effect on NS1 protein expression in Influenza A virus A/PR/8/34 (H1N1) infected in MDCK cells at 20 uM by Western blot analysis; assay type: functional, organism-based; details: A/Puerto Rico/8/1934(H1N1)
Procedure, shortened: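 MDCK cells, uninfected or infected with A/PR/8/34, treated with DMSO or compound at 20 μM. NS1 protein detected by Western blot, with α-tubulin as loading control.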

[8] = target: Non-structural protein 1 (Influenza A virus (strain A/Puerto Rico/8/1934 H1N1)) (UniProt P03496); experiment: Inhibition of Influenza A virus A/PR/8/34 (H1N1) NS1 expressed in 293 cells assessed as increase in poly(I:C)-induced IFN-beta reporter activity treated 16 hrs […] measured after 24 hrs by luciferase reporter gene assay; assay type: cell-based; details: Influenza A virus (A/Puerto Rico/8/1934(H1N1))
Procedure, shortened: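 293 cells co-transfected with a human IFN-β promoter-driven firefly luciferase reporter and NS1 expression constructs. At 16 h post-transfection, poly(I:C) 50 μg/mL plus compound (20 μM) or 1% DMSO added for a further 24 h; luciferase read by luminometer. Untransfected cells serve as baseline.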

[9] = Cytotoxicity against MDCK cells assessed as reduction in cell viability measured on day 5 by Celltiter-Glo luminescence assay; assay type: cell-based, Canis lupus familiaris; details: dog, MDCK cells; procedure, shortened: as §1
[10] = Aqueous kinetic solubility of the compound; assay type: physicochemical; details: buffer
[11] = Apparent permeability across basolateral to apical side in human Caco2 cells measured after 2 hrs; assay type: ADME, cell-based; details: caco-2, 2 h
Procedure, shortened: (§3)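 Permeability was measured across Caco-2 monolayers in both directions, apical to basolateral and basolateral to apical. […] Runs were done with and without 3% BSA, and mass recovery (%) was reported for each direction. Efflux ratio = Papp B→A / Papp A→B.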

[12] = target: Luciferin 4-monooxygenase (Photinus pyralis) (UniProt P08659); experiment: Effect on firefly luciferase activity expressed in 293 cells at 50 uM by luminescence assay; assay type: cell-based
Influenza B virus = experiment: Antiviral activity against Influenza B virus (B/Brisbane/60/2008) infected in MDCK cells assessed as reduction in virus-induced cytopathic effect measured on day 5 by Celltiter-Glo luminescence assay; assay type: functional, organism-based
[13] = Apparent permeability across apical to basolateral side in human Caco2 cells measured after 2 hrs; assay type: ADME, cell-based; details: caco-2, 2 h; procedure, shortened: as §3

Chain of Luciferin 4-monooxygenase (Photinus pyralis) (P08659 whole entry): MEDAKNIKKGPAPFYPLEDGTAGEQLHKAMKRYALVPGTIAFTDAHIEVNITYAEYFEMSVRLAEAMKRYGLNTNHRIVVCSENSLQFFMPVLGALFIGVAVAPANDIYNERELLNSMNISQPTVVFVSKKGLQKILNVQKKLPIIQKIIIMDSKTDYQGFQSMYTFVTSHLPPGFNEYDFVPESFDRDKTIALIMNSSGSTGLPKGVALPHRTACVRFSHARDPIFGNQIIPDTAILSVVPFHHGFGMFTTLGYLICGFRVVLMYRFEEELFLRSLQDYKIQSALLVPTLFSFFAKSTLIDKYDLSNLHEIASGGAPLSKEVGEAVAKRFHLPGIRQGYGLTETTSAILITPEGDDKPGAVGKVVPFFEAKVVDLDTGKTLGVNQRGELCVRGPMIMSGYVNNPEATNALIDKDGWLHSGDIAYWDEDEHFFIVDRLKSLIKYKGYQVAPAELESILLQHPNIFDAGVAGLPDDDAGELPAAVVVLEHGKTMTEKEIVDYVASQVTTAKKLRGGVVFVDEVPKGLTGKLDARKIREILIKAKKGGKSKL
Chain of Non-structural protein 1 (Influenza A virus (strain A/Puerto Rico/8/1934 H1N1)) (P03496 whole entry): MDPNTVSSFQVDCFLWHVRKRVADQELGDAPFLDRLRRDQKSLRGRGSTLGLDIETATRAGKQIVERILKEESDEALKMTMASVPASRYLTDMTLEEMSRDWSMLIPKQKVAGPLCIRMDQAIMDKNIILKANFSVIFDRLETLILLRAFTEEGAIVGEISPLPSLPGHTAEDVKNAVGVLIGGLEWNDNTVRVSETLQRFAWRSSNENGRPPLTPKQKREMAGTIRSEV

SMILES | Activity (MDCK) | fold change (FC) (Influenza A virus [1]) | further results
CCOC(=O)c1cnc2c(c(C)nn2-c2ccc(F)cc2)c1-c1ccc(O)c(OC)c1 | Non-Toxic | 16 | 
COc1cc(-c2c3c(C)nn(-c4ccccc4)c3nc3[nH]c(=O)[nH]c(=O)c23)cc(OC)c1O | Non-Toxic | 4 | 
COc1ccc(-c2c(C#N)c(N)nc3c2c(C)nn3-c2ccccc2)cc1OC | Non-Toxic | 2 | 
COc1ccc(-c2c(C#N)c(N)nc3c2c(C)nn3-c2ccc(Cl)cc2)cc1OC | Non-Toxic | 0 | 
COc1ccc(-c2c(C#N)c(N)nc3c2c(C)nn3-c2ccc(F)cc2)cc1OC | Non-Toxic | 2 | 
COc1ccc(-c2c(C#N)c(O)nc3c2c(C)nn3-c2ccccc2)cc1OC | Non-Toxic | 2 | 
O=C(NCCCc1ccccc1)c1ccccc1O |  |  | inhibition [2]: Active
COc1ccc(-c2c3c(C)nn(-c4ccccc4)c3nc3[nH]c(=O)[nH]c(=O)c23)cc1OC | Non-Toxic | 4 | 
COc1cc(-c2c(C(=O)O)cnc3c2c(C)nn3-c2ccc(F)cc2)ccc1O | Non-Toxic | 4 | 
COc1cc(-c2c(C#N)c(N)nc3c2c(C)nn3-c2ccc(C)cc2)cc(OC)c1OC | Non-Toxic | 32 | 
NC(=O)c1ncn([C@@H]2O[C@H](CO)[C@@H](O)[C@H]2O)n1 [RIBAVIRIN] |  |  | EC50 (Influenza A virus H3N2): 28.8 µM; EC90 (Influenza A virus H3N2): 34.9 µM; EC50 (Influenza A virus [3]): 2.2 µM; EC90 (Influenza A virus [3]): 3.5 µM
COc1cc(-c2c(C#N)c(O)nc3c2c(C)nn3-c2ccccc2)ccc1O | Non-Toxic | 16 | 
COc1cc(-c2c(C#N)c(N)nc3c2c(C)nn3-c2ccc(Cl)cc2)cc(OC)c1OC | Non-Toxic | 0 | 
COc1ccc(-c2c(C#N)c(O)nc3c2c(C)nn3-c2ccc(F)cc2)cc1OC | Non-Toxic | 0 | 
COc1cccc(-n2nc(C)c3c(-c4ccc(O)c(OC)c4)ccnc32)c1 | Non-Toxic | 0 | 
Cc1nn(-c2ccc(F)cc2)c2nc(N)c(C#N)c(-c3ccc(O)c(O)c3)c12 | Non-Toxic | 16 | 
COc1cc(-c2ccnc3c2c(C)nn3-c2ccccc2)ccc1O | Non-Toxic | 2 | 
COc1cc(-c2ccnc3c2c(C)nn3-c2cccc(F)c2)ccc1O | Non-Toxic | 0 | 
COc1cc(-c2c(C#N)c(N)nc3c2c(C)nn3-c2ccccc2)ccc1O | Non-Toxic | 32 | 
Cc1nn(-c2ccc(Cl)cc2)c2nc(N)c(C#N)c(-c3ccc(O)c(O)c3)c12 | Non-Toxic | 256 | Activity (Saccharomyces cerevisiae): Non-Toxic; remaining at 0.25 h [4]: 93%; remaining at 0.5 h [5]: 90%; remaining at 0 min [6]: 100%; Activity (Influenza A virus [7]): inactive; inhibition [8]: Active; EC50 (Influenza A virus H3N2): > 50 µM; EC90 (Influenza A virus H3N2): > 50 µM; EC50 (Influenza A virus [3]): > 50 µM; EC90 (Influenza A virus [3]): > 50 µM; inhibition [2]: Active; CC50 at 5 day [9]: 20.4 to 31.9 µM; Kinetic_solubility [10]: 1.9 µM; Papp [11]: 2.64 ×10⁻⁶ cm/s; Activity [12]: inactive; Activity (Influenza B virus): inactive; Papp [13]: 0.34 ×10⁻⁶ cm/s

SMILES | Activity (MDCK) | fold change (FC) (Influenza A virus [1]) | further results
COc1cc(-c2c(C#N)c(N)nc3c2c(C)nn3-c2ccc(F)cc2)cc(OC)c1OC | Non-Toxic | 0 | EC50 (Influenza A virus H3N2): > 50 µM; EC90 (Influenza A virus H3N2): > 50 µM; EC50 (Influenza A virus [3]): 18.3 µM; EC90 (Influenza A virus [3]): 42.4 µM; CC50 at 5 day [9]: 0.87 to 6 µM; Activity (Influenza B virus): inactive
COc1ccc(-c2c(C#N)c(N)nc3c2c(C)nn3-c2ccc(C)cc2)cc1OC | Non-Toxic | 0 | 
COc1cc(-c2c(C#N)c(N)nc3c2c(C)nn3-c2ccc(F)cc2)ccc1O | Non-Toxic | 256 | Activity (Saccharomyces cerevisiae): Non-Toxic; remaining at 0.25 h [4]: 74%; remaining at 0.5 h [5]: 60%; remaining at 0 min [6]: 100%; Activity (Influenza A virus [7]): inactive; inhibition [8]: Active; EC50 (Influenza A virus H3N2): 10.1 µM; EC90 (Influenza A virus H3N2): > 50 µM; EC50 (Influenza A virus [3]): 2.1 µM; EC90 (Influenza A virus [3]): 4.6 µM; inhibition [2]: Active; CC50 at 5 day [9]: 24.7 to 48.3 µM; Kinetic_solubility [10]: 3 µM; Activity [12]: inactive; Activity (Influenza B virus): inactive
COc1ccc(-c2c3c(C)nn(-c4ccccc4)c3nc3[nH]c(=O)[nH]c(=O)c23)cc1O | Non-Toxic | 2 | 
Cc1ccc(-n2nc(C)c3c(-c4ccc(O)c(O)c4)c(C#N)c(N)nc32)cc1 | Non-Toxic | 64 | 
COc1cc(-c2c(C#N)c(O)nc3c2c(C)nn3-c2ccccc2)cc(OC)c1OC | Non-Toxic | 16 | 
COc1cccc(-c2ccnc3c2c(C)nn3-c2ccc(F)cc2)c1 | Toxic | 4 | 
COc1cc(-c2c3c(C)nn(-c4ccccc4)c3nc3[nH]c(=O)[nH]c(=O)c23)ccc1O | Non-Toxic | 2 | 
COc1ccc(-n2nc(C)c3c(-c4ccc(O)c(OC)c4)ccnc32)cc1 | Non-Toxic | 32 | 
COc1ccc(-c2ccnc3c2c(C)nn3-c2ccc(F)cc2)cc1OC | Non-Toxic | 2 | 
Cc1nn(-c2ccccc2)c2nc3[nH]c(=O)[nH]c(=O)c3c(-c3ccc4c(c3)OCO4)c12 | Non-Toxic | 4 | 
COc1cc(-c2c(C#N)c(N)nc3c2c(C)nn3-c2ccc(C)cc2)ccc1O | Non-Toxic | 4 | 
Cc1nn(-c2ccccc2)c2nc(N)c(C#N)c(-c3ccc(O)c(O)c3)c12 | Non-Toxic | 32 | 
Cc1ccc(-n2nc(C)c3c(-c4ccc(O)c(O)c4)c(C#N)c(N)nc32)cc1C | Non-Toxic | 256 | Activity (Saccharomyces cerevisiae): Non-Toxic; remaining at 0.25 h [4]: 78%; remaining at 0.5 h [5]: 64%; remaining at 0 min [6]: 100%; Activity (Influenza A virus [7]): inactive; inhibition [8]: Active; EC50 (Influenza A virus H3N2): > 50 µM; EC90 (Influenza A virus H3N2): > 50 µM; EC50 (Influenza A virus [3]): 1.2 µM; EC90 (Influenza A virus [3]): 3.4 µM; inhibition [2]: Active; CC50 at 5 day [9]: 24.5 to 39.3 µM; Kinetic_solubility [10]: 11.6 µM; Activity [12]: inactive; Activity (Influenza B virus): inactive
COc1cc(-c2c(C#N)c(N)nc3c2c(C)nn3-c2ccc(C)c(C)c2)cc(OC)c1OC | Non-Toxic | 0 | 
COc1cc(-c2c(C#N)c(N)nc3c2c(C)nn3-c2ccccc2)cc(OC)c1OC | Non-Toxic | 16 | 
COc1cc(-c2ccnc3c2c(C)nn3-c2ccc(F)cc2)ccc1O | Non-Toxic | 2 | 
COc1cc(-c2c(C#N)c(N)nc3c2c(C)nn3-c2ccc(Cl)cc2)ccc1O | Non-Toxic | 32 | 
COc1cc(-c2c(C#N)c(N)nc3c2c(C)nn3-c2ccc(C)c(C)c2)ccc1O | Non-Toxic | 4 | 
